Data: ChEMBL document CHEMBL4732095, “Novel naphthylamide derivatives as dual-target antifungal inhibitors: Design, synthesis and biological evaluation” (Eur J Med Chem, 2021)

Legend:
Format in all cases: functional
[1] = test system: Candida albicans; test: Antifungal activity against Candida albicans ATCC 10231 assessed as inhibition of microbial growth by NCCLS protocol based method
How it was run: (§1)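 Broth MIC50 determined following NCCLS guidelines in Sabouraud medium, with fungal suspension in 24-well format. Compound tested at 0.0625, 0.125, 0.5, 1, 2, 4, 8 and 16 μg/mL. Plates cultured statically at 35 °C. MIC50 is the lowest concentration giving 50% growth inhibition. Naftifine and fluconazole served as positive controls.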

[2] = test system: Aspergillus fumigatus; test: Antifungal activity against Aspergillus fumigatus KM8001 assessed as inhibition of microbial growth by NCCLS protocol based method; how it was run: as §1
[3] = test system: Nakaseomyces glabratus; test: Antifungal activity against Candida glabrata ATCC 0001 assessed as inhibition of microbial growth by NCCLS protocol based method; how it was run: as §1
[4] = test system: Pichia kudriavzevii; test: Antifungal activity against Candida krusei ATCC 6258 assessed as inhibition of microbial growth by NCCLS protocol based method; how it was run: as §1
[5] = test system: Candida tropicalis; test: Antifungal activity against Candida tropicalis ATCC 1369 assessed as inhibition of microbial growth by NCCLS protocol based method; how it was run: as §1

| SMILES | MIC50 [1] | MIC50 [2] | MIC50 [3] | MIC50 [4] | MIC50 [5] |
| --- | --- | --- | --- | --- | --- |
| O=C(CNC(=O)c1ccc2ccccc2c1)NC(Cn1ccnc1)C(=O)c1ccccc1 (stereo not given) | 0.25 µg/mL | > 16 µg/mL | 1 µg/mL | 0.5 µg/mL | 0.25 µg/mL |
| O=C(NC(Cn1ccnc1)C(=O)NC1CCCC1)c1cccc2ccccc12 (stereo not given) | 0.5 µg/mL | > 16 µg/mL | 2 µg/mL | 0.5 µg/mL | 0.5 µg/mL |
| O=C(NC(Cn1ccnc1)C(=O)NC1CCCCC1)c1ccc2ccccc2c1 (stereo not given) | 0.5 µg/mL | > 16 µg/mL | 0.25 µg/mL | 0.5 µg/mL | 0.5 µg/mL |
| O=C(NC(Cn1ccnc1)C(=O)NCc1ccncc1)c1cccc2ccccc12 (stereo not given) | 0.25 µg/mL | 8 µg/mL | 0.5 µg/mL | 0.5 µg/mL | 0.25 µg/mL |
| O=C(NC(Cn1ccnc1)C(=O)NC1CCCC1)c1ccc2ccccc2c1 (stereo not given) | 0.25 µg/mL | 8 µg/mL | 0.25 µg/mL | 1 µg/mL | 0.5 µg/mL |
| Cc1ccc(NC(=O)C(Cn2ccnc2)NC(=O)c2cccc3ccccc23)cc1 (stereo not given) | 0.25 µg/mL | > 16 µg/mL | 0.25 µg/mL | 0.5 µg/mL | 0.5 µg/mL |
| CC(C)C(NC(=O)c1cccc2ccccc12)C(=O)NC(Cn1ccnc1)C(=O)c1ccccc1 (stereo not given) | 0.25 µg/mL | > 16 µg/mL | 0.5 µg/mL | 1 µg/mL | 0.5 µg/mL |
